For one data set, the system named is CIA mice. In words: Collagen-induced arthritis. Format: in vivo, mouse (DBA/1 J). To be noted: TIP3 10 nmol/g or MTX 2 mg/kg, i.p. daily from day 22. The gist of the method: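 Male DBA/1J mice (6–7 weeks, 20–23 g) immunised at tail base with 100 μg chicken type II collagen in an equal volume of complete Freund's adjuvant (day 0), boosted day 20. Groups of n = 7. Test compound (2·5 or 10 nmol/g) or methotrexate (2 mg/kg) in saline given i.p. once daily from day 22. Body weight, paw volume and arthritis index tracked. […] (maximum 16), twice weekly.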

In data set [1] the test system is mice with IMQ-induced psoriasis-like disease. The data set can be described thus: Histology and immunohistochemistry of back skin, psoriasis model. The conditions noted are these: immunohistochemistry. It is filed as in vivo, mouse (C57BL/6). An outline of the steps: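 Back-skin lesions from imiquimod-treated C57BL/6 mice fixed in 4% paraformaldehyde, paraffin-embedded and sectioned at 7 μm. H&E staining used for epidermal/dermal thickness, measured by microscopy. Immunohistochemistry done with HRP/DAB detection using primary antibodies to CD68, CD4 and IL-17.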

A further data set has as its system RAW264.7 cells. In words: MTT cell viability, RAW264.7 cells. Format: cell-based, murine. The conditions noted are these: ≤50 µM. An outline of the steps: (§1)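 MTT colourimetric viability assay. HEK-Blue hTLR4 cells (high-glucose DMEM, 10% FBS, normocin) seeded at 5 × 10^4/well. RAW264.7 cells seeded at 2 × 10^5/well. Both grown overnight before exposure to test compound.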

In data set [2] the test system is TLR4. The data set can be described thus: Cytokine ELISA, LPS-stimulated RAW264.7 cells. To be noted: n ≥ 3. It is filed as cell-based, murine. An outline of the steps:
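Murine macrophages seeded at 2 × 10^5/well (96-well) or 5 × 10^5/well (24-well) and grown overnight, then treated with test compound and LPS. After 24 h treatment, secreted IFN-β was measured by pre-coated mouse IFN-β ELISA. Mouse IL-6 and mouse TNF-α were measured by ELISA kits.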
In general terms: An ELISA detects its analyte on a solid surface through an enzyme-linked reagent.

Data set [3] has as its system TLR4. In words: Western blot, LPS-stimulated RAW264.7 cells. Format: cell-based, murine. The conditions noted are these: for expression of MAPKs: Supp Fig. 1c (p-ERK, p-JNK, p-p38). The gist of the method:
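Total protein extracted with M-PER reagent and quantified by BCA. Membranes incubated with primary antibodies overnight at 4 °C, washed in PBS/0·1% Tween 20, then HRP-conjugated secondary (1:1000) for 2 h. Bands detected by enhanced chemiluminescence, with β-actin as loading reference.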

For the next data set, the system named is HEK-Blue™ hTLR4 cells. The data set can be described thus: MTT cell viability, HEK-Blue hTLR4 cells. It is filed as cell-based, human. To be noted: n ≥ 3. The gist of the method: as §1
The subject of data set [4] is TLR4 (HEK-Blue™ hTLR4 cells). The data set can be described thus: SEAP activity assay. Format: cell-based, human. The conditions noted are these: LPS-stimulated; absorbance at 620 nm; n ≥ 3. The gist of the method: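 Seeded at 2 × 10^5/well (24-well) and grown overnight, then treated with a range of test-compound concentrations with or without LPS. Supernatants heat-treated at 65 °C for 10 min. SEAP (NF-κB reporter) detected with HEK-Blue detection medium.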

Data set [5] has as its system multiple TLR signalling pathways. The conditions noted are these: ref [44]; cited from earlier work.

Take `CN(Cc1cnc2nc(N)nc(N)c2n1)c1ccc(C(=O)N[C@@H](CCC(=O)O)C(=O)O)cc1` [MTX, methotrexate, reference compound]: in the data set on CIA mice, the “loss of body weight” value was “not observed”. The arthritis index result in the data set with CIA mice (maximal score 16) was “significantly decreased”. For the same compound, the “relative paw volume (large paw volume)” value in the data set on CIA mice (plethysmometer) is “TIP3 (10 nmol/g)- and MTX-injected mice did not”. Besides, in data set [1], the “overexpression of CD4 in skin” value is given as “just as in the MTX-treated group”, the “overexpression of CD68 in skin” value is listed as “just as in the MTX-treated group” and the “overexpression of IL-17 in skin” value is listed as “just as in the MTX-treated group”.
Consider DYDVCVCH [TIP3 w/o CPP], for which the cell viability entry with RAW264.7 cells is given as “did not affect the cell viability at ≤50 µM”. Moreover, the “LPS-induced TNF-α secretion” value in the data set on TLR4 [2] is on record as “did not have any modulatory effect on TNF-α secretion”. For the same compound, in the data set on TLR4 [3], the Iκ-Bα degradation entry was “neither peptide inhibited Iκ-Bα degradation”; the “phosphorylation of p65 subunit of NF-κB (p-p65)” value is on record as “neither peptide inhibited Iκ-Bα degradation, phosphorylation of the p65 subunit of NF-κB (p-p65)”; the “expression of MAPKs” value is reported as “neither peptide inhibited Iκ-Bα degradation, phosphorylation of the p65 subunit of NF-κB (p-p65), or the expression of mitogen-activated protein kinase (MAPKs)”.
As for “KKWKMRRNQFWIKIQR [CPP, reference compound]”, the cell viability result in the data set on RAW264.7 cells was “did not affect the cell viability at ≤50 µM”. Further, the “LPS-induced TNF-α secretion” value in the data set with TLR4 [2] is reported as “did not have any modulatory effect on TNF-α secretion”. Moreover, in the data set with TLR4 [3], the Iκ-Bα degradation result is given as “neither peptide inhibited Iκ-Bα degradation”; the “phosphorylation of p65 subunit of NF-κB (p-p65)” value is on record as “neither peptide inhibited Iκ-Bα degradation, phosphorylation of the p65 subunit of NF-κB (p-p65)”; the “expression of MAPKs” value is given as “neither peptide inhibited Iκ-Bα degradation, phosphorylation of the p65 subunit of NF-κB (p-p65), or the expression of mitogen-activated protein kinase (MAPKs)”.
As to TIPLLS [TIP2], the “cell viability / cytotoxicity” value with HEK-Blue™ hTLR4 cells (12·5 to 50 μM) is “did not show any significant cytotoxicity”; in the data set on HEK-Blue™ hTLR4 cells (high concentration, 100 μM), “slight cytotoxicity”. Besides, the “inhibition of LPS-induced SEAP activity (NF-κB)” value in data set [4] is recorded as “TIP3, but not TIP2, hampered the LPS-induced SEAP activity”. The TLR signalling inhibition result in data set [5] was “TIP1, but not TIP2, abrogates multiple TLR signalling pathways”.
